Our source for the MIC values is ChEMBL document CHEMBL1151428, “Capability of 11 antipneumococcal antibiotics to select for resistance by multistep and single-step methodologies” (2007).

Values after ≈ are worked out from the molar mass of the structure shown.

Assay type in all cases: functional
Assay [1] has as its system Streptococcus pneumoniae. Briefly: Antimicrobial activity against drug-resistant Streptococcus pneumoniae isolate 1077 after 49 passages with clindamycin measured after 10 antibiotic-free subculture by multi-step resistance selection technique.
Assay [2] has as its system Streptococcus pneumoniae. Briefly: Antimicrobial activity against drug-resistant Streptococcus pneumoniae isolate 3009 after 50 passages by multi-step resistance selection technique. The method in brief: (§1)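 Daily serial passage in subinhibitory drug levels in 1 ml cation-adjusted Mueller-Hinton broth with 5% lysed horse blood; fresh broth for tigecycline. Each day, 10 μl were taken from the tube one to two dilutions below the MIC whose turbidity matched the growth control, and used to set the next MIC. […] MIC by macrodilution.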

In assay [3] the test system is Streptococcus pneumoniae. Briefly: Antimicrobial activity against drug-resistant Streptococcus pneumoniae isolate 3413 after 30 passages by multi-step resistance selection technique. The method in brief:
(§2)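 Daily serial passage in subinhibitory drug in cation-adjusted Mueller-Hinton broth with 5% lysed horse blood, 1 ml per tube, fresh broth for tigecycline. Each day, 10 μl was taken from the tube one to two dilutions below the MIC whose turbidity matched the growth control and used for the next MIC. Passaging ran until MIC rose ≥8 times, minimum 14 and maximum 50 passages. Clone MICs were read by macrodilution.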

In assay [4] the test system is Streptococcus pneumoniae. Briefly: Antimicrobial activity against drug-resistant Streptococcus pneumoniae isolate 3274 after 48 passages with Telithromycin measured after 10 antibiotic-free subculture by multi-step resistance selection technique. A digest of the protocol: (§3)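 Mutants selected by daily broth passage in subinhibitory drug in cation-adjusted Mueller-Hinton broth with 5% lysed horse blood. Stability was tested by 10 daily passages on blood agar without antibiotic, then macrodilution MIC.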

Assay [5] has as its system Streptococcus pneumoniae. The experiment in a line: Antimicrobial activity against drug-resistant Streptococcus pneumoniae isolate 24 after 14 passages by multi-step resistance selection technique. The method in brief:
as §1

Assay [6] relates to Streptococcus pneumoniae. Briefly: Antimicrobial activity against drug-resistant Streptococcus pneumoniae isolate 3274 after 48 passages by multi-step resistance selection technique. The method in brief: as §2
The test system of assay [7] is Streptococcus pneumoniae. The experiment in a line: Antimicrobial activity against drug-resistant Streptococcus pneumoniae isolate 3665 after 14 passages by multi-step resistance selection technique. The method in brief:
as §1

Assay [8] has as its system Streptococcus pneumoniae. Briefly: Antimicrobial activity against drug-resistant Streptococcus pneumoniae isolate 2527 after 20 passages with azithromycin measured after 10 antibiotic-free subculture by multi-step resistance selection technique. A digest of the protocol: as §3
For assay [9], the system named is Streptococcus pneumoniae. Briefly: Antimicrobial activity against drug-resistant Streptococcus pneumoniae isolate 1077 after 15 passages with Telithromycin measured after 10 antibiotic-free subculture by multi-step resistance selection technique. The method in brief: as §3
For assay [10], the system named is Streptococcus pneumoniae. Briefly: Antimicrobial activity against drug-resistant Streptococcus pneumoniae isolate 3243 after 41 passages with clarithromycin measured after 10 antibiotic-free subculture by multi-step resistance selection technique.
In assay [11] the test system is Streptococcus pneumoniae. The experiment in a line: Antimicrobial activity against drug-resistant Streptococcus pneumoniae isolate 1076 after 14 passages with Telithromycin measured after 10 antibiotic-free subculture by multi-step resistance selection technique. The method in brief: as §3
In assay [12] the test system is Streptococcus pneumoniae. Briefly: Antimicrobial activity against drug-resistant Streptococcus pneumoniae isolate 2527 after 50 passages by multi-step resistance selection technique. The method in brief:
as §1

Assay [13] relates to Streptococcus pneumoniae. The experiment in a line: Antimicrobial activity against drug-resistant Streptococcus pneumoniae isolate 3676 after 14 passages by multi-step resistance selection technique. The method in brief: (§4)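 Daily serial passage in broth at subinhibitory drug levels: 1 ml cation-adjusted Mueller-Hinton broth with 5% lysed horse blood; fresh broth for tigecycline. Each day 10 μl inoculum taken from the tube one to two dilutions below MIC matching growth-control turbidity, used to set next MIC. Continued until ≥8-fold MIC rise, minimum 14, maximum 50 passages; MIC read by macrodilution.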

The test system of assay [14] is Streptococcus pneumoniae. Briefly: Antimicrobial activity against drug-resistant Streptococcus pneumoniae isolate 3413 after 30 passages with Telithromycin measured after 10 antibiotic-free subculture by multi-step resistance selection technique. The method in brief:
as §3

Assay [15] has as its system Streptococcus pneumoniae. Briefly: Antimicrobial activity against drug-resistant Streptococcus pneumoniae isolate 1076 by NCCLS M7-A7 method.
For assay [16], the system named is Streptococcus pneumoniae. Briefly: Antimicrobial activity against drug-resistant Streptococcus pneumoniae isolate 37 after 14 passages by multi-step resistance selection technique. The method in brief:
as §4

Assay [17] relates to Streptococcus pneumoniae. The experiment in a line: Antimicrobial activity against drug-resistant Streptococcus pneumoniae isolate 1076 after 14 passages by multi-step resistance selection technique. The method in brief:
as §1

Assay [18] has as its system Streptococcus pneumoniae. The experiment in a line: Antimicrobial activity against drug-resistant Streptococcus pneumoniae isolate 3243 after 29 passages by multi-step resistance selection technique. The method in brief: as §2
The subject of assay [19] is Streptococcus pneumoniae. Briefly: Antimicrobial activity against drug-resistant Streptococcus pneumoniae isolate 1635 by NCCLS M7-A7 method.
Assay [20] relates to Streptococcus pneumoniae. Briefly: Antimicrobial activity against drug-resistant Streptococcus pneumoniae isolate 1077 after 15 passages by multi-step resistance selection technique. A digest of the protocol:
as §2

Assay [21] relates to Streptococcus pneumoniae. Briefly: Antimicrobial activity against drug-resistant Streptococcus pneumoniae isolate 2527 after 14 passages by multi-step resistance selection technique. The method in brief: as §1
The test system of assay [22] is Streptococcus pneumoniae. The experiment in a line: Antimicrobial activity against drug-resistant Streptococcus pneumoniae isolate 3665 after 50 passages by multi-step resistance selection technique. The method in brief: as §4
The subject of assay [23] is Streptococcus pneumoniae. The experiment in a line: Antimicrobial activity against drug-resistant Streptococcus pneumoniae isolate 3009 after 21 passages by multi-step resistance selection technique. The method in brief: as §1
Assay [24] deals with Streptococcus pneumoniae. Briefly: Antimicrobial activity against drug-resistant Streptococcus pneumoniae isolate 3676 after 50 passages by multi-step resistance selection technique. A digest of the protocol: as §4

With `CC[C@H]1OC(=O)[C@H](C)C(=O)[C@H](C)[C@@H](O[C@@H]2O[C@H](C)C[C@H](N(C)C)[C@H]2O)[C@](C)(OC)C[C@@H](C)C(=O)[C@H](C)[C@H]2N(CCCCn3cnc(-c4cccnc4)c3)C(=O)O[C@]12C` [TELITHROMYCIN], the minimum inhibitory concentration (MIC) against Streptococcus pneumoniae [1] was found to be 0.06 µg/mL (≈ 0.0739 µM); against Streptococcus pneumoniae [2], 0.03 µg/mL (≈ 0.0369 µM); in the assay on Streptococcus pneumoniae [3] it was 0.25 µg/mL (≈ 0.308 µM); against Streptococcus pneumoniae [4], 0.5 µg/mL (≈ 0.616 µM); against Streptococcus pneumoniae [5] it was 32 µg/mL (≈ 39.4 µM); in the assay with Streptococcus pneumoniae [6], 0.5 µg/mL (≈ 0.616 µM). For the same compound, the minimum inhibitory concentration (MIC) is 2 µg/mL (≈ 2.46 µM) in the assay on Streptococcus pneumoniae [7]; 0.03 µg/mL (≈ 0.0369 µM) with Streptococcus pneumoniae [8]; 0.25 µg/mL (≈ 0.308 µM) with Streptococcus pneumoniae [9]; 0.016 µg/mL (≈ 0.0197 µM) in the assay on Streptococcus pneumoniae [10]; more than 64 µg/mL in the assay with Streptococcus pneumoniae [11]; 0.016 µg/mL (≈ 0.0197 µM) against Streptococcus pneumoniae [12]. For the same compound, the MIC was 2 µg/mL (≈ 2.46 µM) against Streptococcus pneumoniae [13]; 0.5 µg/mL (≈ 0.616 µM) against Streptococcus pneumoniae [14]; 0.5 µg/mL (≈ 0.616 µM) with Streptococcus pneumoniae [15]; 4 µg/mL (≈ 4.93 µM) in the assay with Streptococcus pneumoniae [16]; more than 64 µg/mL with Streptococcus pneumoniae [17]; 0.06 µg/mL (≈ 0.0739 µM) against Streptococcus pneumoniae [18]. In addition, the minimum inhibitory concentration (MIC) in the assay on Streptococcus pneumoniae [19] turned out to be 0.004 µg/mL (≈ 0.00493 µM); in the assay on Streptococcus pneumoniae [20] it was 0.25 µg/mL (≈ 0.308 µM).
Consider `CO/N=C1\CN(c2nc3c(cc2F)c(=O)c(C(=O)O)cn3C2CC2)CC1CN` (configuration not stated) [GEMIFLOXACIN], for which the minimal inhibitory concentration (MIC) with Streptococcus pneumoniae [1] is 0.25 µg/mL (≈ 0.642 µM); against Streptococcus pneumoniae [4] it was 0.03 µg/mL (≈ 0.077 µM); in the assay with Streptococcus pneumoniae [21], 2 µg/mL (≈ 5.14 µM); in the assay with Streptococcus pneumoniae [8] it was 0.25 µg/mL (≈ 0.642 µM); against Streptococcus pneumoniae [22], 0.06 µg/mL (≈ 0.154 µM); against Streptococcus pneumoniae [23], 1 µg/mL (≈ 2.57 µM). In addition, the MIC worked out at 0.25 µg/mL (≈ 0.642 µM) against Streptococcus pneumoniae [9]; 0.03 µg/mL (≈ 0.077 µM) with Streptococcus pneumoniae [10]; 0.25 µg/mL (≈ 0.642 µM) against Streptococcus pneumoniae [11]; 0.03 µg/mL (≈ 0.077 µM) against Streptococcus pneumoniae [14]; 0.25 µg/mL (≈ 0.642 µM) against Streptococcus pneumoniae [15]; 0.03 µg/mL (≈ 0.077 µM) in the assay with Streptococcus pneumoniae [24]. The same compound gave a minimal inhibitory concentration (MIC) against Streptococcus pneumoniae [19] of 0.016 µg/mL (≈ 0.0411 µM).
`CO/N=C(\C(=O)N[C@@H]1C(=O)N2C(C(=O)O)=C(CSc3nc(=O)c(O)nn3C)CS[C@H]12)c1csc(N)n1` [CEFTRIAXONE]: the minimum inhibitory concentration (MIC) was found to be 0.016 µg/mL (≈ 0.0289 µM) with Streptococcus pneumoniae [1]; 0.03 µg/mL (≈ 0.0541 µM) in the assay on Streptococcus pneumoniae [2]; 0.125 µg/mL (≈ 0.225 µM) in the assay with Streptococcus pneumoniae [4]; 2 µg/mL (≈ 3.61 µM) in the assay with Streptococcus pneumoniae [8]; 0.06 µg/mL (≈ 0.108 µM) against Streptococcus pneumoniae [22]; 0.016 µg/mL (≈ 0.0289 µM) in the assay on Streptococcus pneumoniae [9]. Further, the minimal inhibitory concentration (MIC) against Streptococcus pneumoniae [10] was determined as 0.125 µg/mL (≈ 0.225 µM); with Streptococcus pneumoniae [11] it was 0.03 µg/mL (≈ 0.0541 µM); in the assay on Streptococcus pneumoniae [12] it was 8 µg/mL (≈ 14.4 µM); with Streptococcus pneumoniae [14], 2 µg/mL (≈ 3.61 µM); against Streptococcus pneumoniae [15], 0.016 µg/mL (≈ 0.0289 µM); with Streptococcus pneumoniae [24] it was 0.06 µg/mL (≈ 0.108 µM). In the assay on Streptococcus pneumoniae [19], 0.016 µg/mL (≈ 0.0289 µM) was the least that counted as inhibitory (MIC).
For the compound `C[C@@H](O)[C@H]1C(=O)N2C(C(=O)O)=C(SCCNC=N)C[C@H]12` [IMIPENEM ANHYDROUS], the minimal inhibitory concentration (MIC) in the assay on Streptococcus pneumoniae [1] was 0.004 µg/mL (≈ 0.0134 µM); against Streptococcus pneumoniae [2] it was 0.008 µg/mL (≈ 0.0267 µM); against Streptococcus pneumoniae [4], 0.016 µg/mL (≈ 0.0534 µM); with Streptococcus pneumoniae [8], 0.5 µg/mL (≈ 1.67 µM); in the assay on Streptococcus pneumoniae [22] it was 0.016 µg/mL (≈ 0.0534 µM); in the assay with Streptococcus pneumoniae [9], 0.008 µg/mL (≈ 0.0267 µM). Besides, the MIC worked out at 0.03 µg/mL (≈ 0.1 µM) with Streptococcus pneumoniae [10]; 0.004 µg/mL (≈ 0.0134 µM) in the assay with Streptococcus pneumoniae [11]; 0.25 µg/mL (≈ 0.835 µM) in the assay with Streptococcus pneumoniae [12]; 0.125 µg/mL (≈ 0.418 µM) in the assay with Streptococcus pneumoniae [14]; 0.008 µg/mL (≈ 0.0267 µM) against Streptococcus pneumoniae [15]; 0.016 µg/mL (≈ 0.0534 µM) against Streptococcus pneumoniae [24]. This compound returned a minimal inhibitory concentration (MIC) in the assay on Streptococcus pneumoniae [19] of 0.002 µg/mL (≈ 0.00668 µM).
With `CN(C)c1cc(NC(=O)CNC(C)(C)C)c(O)c2c1C[C@H]1C[C@H]3[C@H](N(C)C)C(O)=C(C(N)=O)C(=O)[C@@]3(O)C(O)=C1C2=O` [TIGECYCLINE], the MIC with Streptococcus pneumoniae [1] is 0.03 µg/mL (≈ 0.0512 µM); with Streptococcus pneumoniae [2], 0.016 µg/mL (≈ 0.0273 µM); in the assay with Streptococcus pneumoniae [4], 0.03 µg/mL (≈ 0.0512 µM); with Streptococcus pneumoniae [8], 0.03 µg/mL (≈ 0.0512 µM); in the assay with Streptococcus pneumoniae [22], 0.016 µg/mL (≈ 0.0273 µM); with Streptococcus pneumoniae [9], 0.03 µg/mL (≈ 0.0512 µM). In addition, the MIC with Streptococcus pneumoniae [10] is 0.03 µg/mL (≈ 0.0512 µM); against Streptococcus pneumoniae [11], 0.03 µg/mL (≈ 0.0512 µM); with Streptococcus pneumoniae [12], 0.016 µg/mL (≈ 0.0273 µM); in the assay with Streptococcus pneumoniae [14] it was 0.03 µg/mL (≈ 0.0512 µM); against Streptococcus pneumoniae [15] it was 0.03 µg/mL (≈ 0.0512 µM); in the assay with Streptococcus pneumoniae [24], 0.016 µg/mL (≈ 0.0273 µM). The compound further registered a minimal inhibitory concentration (MIC) in the assay with Streptococcus pneumoniae [19] of 0.016 µg/mL (≈ 0.0273 µM).
